ChEMBL document CHEMBL1127414 (J Med Chem, 1994)

Legend:
[1] = target: T1, Squalene synthase (Mus musculus) (UniProt P53798); assay: Tested for the effective dose required for the incorporation of [5-3H]-mevalonolactone into cholesterol by in vivo mouse assay by peroral administration; assay type: functional, organism-based
T1 sequence (whole entry): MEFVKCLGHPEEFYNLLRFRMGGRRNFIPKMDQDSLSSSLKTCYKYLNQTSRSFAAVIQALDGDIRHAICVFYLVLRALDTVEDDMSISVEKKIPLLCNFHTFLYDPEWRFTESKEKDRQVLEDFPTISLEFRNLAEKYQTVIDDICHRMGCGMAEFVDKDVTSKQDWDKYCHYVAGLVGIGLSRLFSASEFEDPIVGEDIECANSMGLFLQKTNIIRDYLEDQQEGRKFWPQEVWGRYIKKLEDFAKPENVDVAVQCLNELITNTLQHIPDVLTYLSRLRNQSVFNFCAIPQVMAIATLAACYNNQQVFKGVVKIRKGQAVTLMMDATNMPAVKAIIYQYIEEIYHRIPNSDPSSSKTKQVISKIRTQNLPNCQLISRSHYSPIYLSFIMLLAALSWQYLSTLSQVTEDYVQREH
How it was run: (§1)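 Female Swiss Webster mice (~25 g), six per group, dosed po by gavage with inhibitor suspended in 5% emulphor. 30 min later, 0.5 μCi/mouse [5-3H]mevalonolactone in saline given sc. Livers removed 30 min after that and saponified in KOH/EtOH overnight at 55 °C, then petroleum-ether extracted. Nonsaponifiable dpm counted. Compounds first tested at a single dose (typically 12 or 24 mg/kg).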

Mus musculus = assay: Ability to inhibit the incorporation of [5-3H]-mevalonolactone into cholesterol by in vivo mouse assay by peroral administration at a dose of 24 mg/kg; assay type: functional; settings: route oral; how it was run: as §1
[2] = target: T2, Squalene synthase (Rattus norvegicus) (UniProt Q02769); assay: Concentration required to inhibit rat liver squalene synthase enzyme relative to control (L-694,599)
T2 sequence (whole entry): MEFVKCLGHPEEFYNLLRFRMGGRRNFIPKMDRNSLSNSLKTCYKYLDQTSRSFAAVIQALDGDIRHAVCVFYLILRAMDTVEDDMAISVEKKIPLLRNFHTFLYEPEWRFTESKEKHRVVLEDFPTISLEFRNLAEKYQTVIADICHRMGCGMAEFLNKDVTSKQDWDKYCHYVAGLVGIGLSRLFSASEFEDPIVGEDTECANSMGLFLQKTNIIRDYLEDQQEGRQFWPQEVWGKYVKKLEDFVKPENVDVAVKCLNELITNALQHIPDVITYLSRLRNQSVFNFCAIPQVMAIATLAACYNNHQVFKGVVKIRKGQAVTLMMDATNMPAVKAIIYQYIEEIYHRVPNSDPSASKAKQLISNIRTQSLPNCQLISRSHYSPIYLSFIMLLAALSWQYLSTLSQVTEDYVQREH
How it was run: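 Enzyme from rat liver. […] Inhibitors added in DMSO (0.3% final) as 3-fold serial dilutions, usually up to 30 ng/mL (about 40 nM). IC50 read from % inhibition vs log concentration.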

Squalene synthase = target: T3, Squalene synthase (Rattus norvegicus, UniProt Q02769); assay: Tested for inhibition against squalene synthase enzyme in rat liver
T3 sequence (Q02769 whole entry): T2 sequence (whole entry)

| Structure (SMILES) | ED50 [1] | inhibition in vivo at 24 mg/kg (Mus musculus) | Relative activity [2] | IC50 (Squalene synthase) |
| --- | --- | --- | --- | --- |
| C=C(CCC12OC(C(=O)O)C(O)(C(=O)O)C(C(=O)O)(O1)[C@H](OC(=O)CCCC)[C@H]2O)[C@@H](OC(C)=O)[C@H](C)Cc1ccccc1 (stereo partly drawn) | > 24 mg/kg | 40% | – | – |
| C=C(CCC12OC(C(=O)O)C(O)(C(=O)O)C(C(=O)O)(O1)[C@H](OC(=O)NCC1CC1)[C@H]2O)[C@@H](OC(C)=O)[C@H](C)Cc1ccccc1 (stereo partly drawn) | 8 mg/kg | – | 0.04 | 17 nM |
| C=C(CCC12OC(C(=O)O)C(O)(C(=O)O)C(C(=O)O)(O1)[C@H](OC(=O)CC)[C@H]2O)[C@@H](OC(C)=O)[C@H](C)Cc1ccccc1 (stereo partly drawn) | 12 mg/kg | – | 0.02 | 11 nM |
| C=C(CCC12OC(C(=O)O)C(O)(C(=O)O)C(C(=O)O)(O1)[C@H](OC(=S)NC(C)C)[C@H]2O)[C@@H](OC(C)=O)[C@H](C)Cc1ccccc1 (stereo partly drawn) | – | – | – | 14 nM |
| C=C(CCC12OC(C(=O)O)C(O)(C(=O)O)C(C(=O)O)(O1)[C@H](OC(=O)OC(C)C)[C@H]2O)[C@@H](OC(C)=O)[C@H](C)Cc1ccccc1 (stereo partly drawn) | 10 mg/kg | – | 0.1 | 3 nM |
| C=C(CCC12OC(C(=O)O)C(O)(C(=O)O)C(C(=O)O)(O1)[C@H](OCCC[C@@H](C)C[C@@H](C)CC)[C@H]2O)[C@@H](OC(C)=O)[C@H](C)Cc1ccccc1 (stereo partly drawn) | – | 38% | 1 | 0.2 nM |
| C=C(CCC12OC(C(=O)O)C(O)(C(=O)O)C(C(=O)O)(O1)[C@H](OC(=O)NC)[C@H]2O)[C@@H](OC(C)=O)[C@H](C)Cc1ccccc1 (stereo partly drawn) | 11 mg/kg | – | – | – |
| C=C(CCC12OC(C(=O)O)C(O)(C(=O)O)C(C(=O)O)(O1)[C@H](OC(=O)NCc1ccccc1)[C@H]2O)[C@@H](OC(C)=O)[C@H](C)Cc1ccccc1 (stereo partly drawn) | 40 mg/kg | – | 0.14 | 1.6 nM |
| C=C(C)CC(=O)O[C@@H]1[C@@H](O)C2(CCC(=C)[C@@H](OC(C)=O)[C@H](C)Cc3ccccc3)OC(C(=O)O)C(O)(C(=O)O)C1(C(=O)O)O2 (stereo partly drawn) | 12 mg/kg | – | 0.06 | 5.6 nM |
| C=C(CCC12OC(C(=O)O)C(O)(C(=O)O)C(C(=O)O)(O1)[C@H](OCCCC)[C@H]2O)[C@@H](OC(C)=O)[C@H](C)Cc1ccccc1 (stereo partly drawn) | 12 mg/kg | – | 0.08 | 2 nM |
| C=C(CCC12OC(C(=O)O)C(O)(C(=O)O)C(C(=O)O)(O1)[C@H](OC(=O)OCCC[C@@H](C)C[C@@H](C)CC)[C@H]2O)[C@@H](OC(C)=O)[C@H](C)Cc1ccccc1 (stereo partly drawn) | – | -4% | 0.77 | 0.26 nM |
| C=C(CCC12OC(C(=O)O)C(O)(C(=O)O)C(C(=O)O)(O1)[C@H](OC(=O)OC)[C@H]2O)[C@@H](OC(C)=O)[C@H](C)Cc1ccccc1 (stereo partly drawn) | 9 mg/kg | – | 0.06 | 3.5 nM |
| C=C(CCC12OC(C(=O)O)C(O)(C(=O)O)C(C(=O)O)(O1)[C@H](OC(=O)CCCOC)[C@H]2O)[C@@H](OC(C)=O)[C@H](C)Cc1ccccc1 (stereo partly drawn) | 20 mg/kg | – | 0.03 | 25 nM |
| C=C(CCC12OC(C(=O)O)C(O)(C(=O)O)C(C(=O)O)(O1)[C@H](OC(=O)NC1CC1)[C@H]2O)[C@@H](OC(C)=O)[C@H](C)Cc1ccccc1 (stereo partly drawn) | 11 mg/kg | – | 0.09 | 3.2 nM |
| C=C(CCC12OC(C(=O)O)C(O)(C(=O)O)C(C(=O)O)(O1)[C@H](OC(=O)CC(C)C)[C@H]2O)[C@@H](OC(C)=O)[C@H](C)Cc1ccccc1 (stereo partly drawn) | 11 mg/kg | – | 0.13 | 4.3 nM |
| C=C(CCC12OC(C(=O)O)C(O)(C(=O)O)C(C(=O)O)(O1)[C@H](OC(=O)C(C)C)[C@H]2O)[C@@H](OC(C)=O)[C@H](C)Cc1ccccc1 (stereo partly drawn) | 8 mg/kg | – | 0.02 | 21 nM |
| C=C(CCC12OC(C(=O)O)C(OCCCCCCCCCCCC)(C(=O)O)C(C(=O)O)(O1)[C@H](O)[C@H]2O)[C@@H](OC(C)=O)[C@H](C)Cc1ccccc1 (stereo partly drawn) | – | – | 0.08 | 1.2 nM |
| C=C(CCC12OC(C(=O)O)C(O)(C(=O)O)C(C(=O)O)(O1)[C@H](OCCC)[C@H]2O)[C@@H](OC(C)=O)[C@H](C)Cc1ccccc1 (stereo partly drawn) | 8 mg/kg | – | 0.05 | 10 nM |

| Structure (SMILES) | ED50 [1] | inhibition in vivo at 24 mg/kg (Mus musculus) | Relative activity [2] | IC50 (Squalene synthase) |
| --- | --- | --- | --- | --- |
| CC[C@H](C)C[C@H](C)CCC(=O)O[C@@H]1[C@@H](O)C2(CCCCc3ccccc3)OC(C(=O)O)C(O)(C(=O)O)C1(C(=O)O)O2 (stereo partly drawn) | – | – | 0.002 | 137 nM |
| CCCC(=O)O[C@@H]1[C@@H](O)C2(CCCCCCc3ccccc3)OC(C(=O)O)C(O)(C(=O)O)C1(C(=O)O)O2 (stereo partly drawn) | – | -6% | 0.0008 | 362 nM |
| C=C(CCC12OC(C(=O)O)C(O)(C(=O)O)C(C(=O)O)(O1)[C@H](OC(=O)CCC)[C@H]2O)[C@@H](OC(=O)CCC)[C@H](C)Cc1ccccc1 (stereo partly drawn) | – | 1% | 0.027 | 9.7 nM |
| C=C(CCC12OC(C(=O)O)C(O)(C(=O)O)C(C(=O)O)(O1)[C@H](OC(=O)[C@@H](C)CC)[C@H]2O)[C@@H](OC(C)=O)[C@H](C)Cc1ccccc1 (stereo partly drawn) | 24 mg/kg | – | 0.04 | 18 nM |
| C=C(CCC12OC(C(=O)O)C(O)(C(=O)O)C(C(=O)O)(O1)[C@H](OC(=O)CCC)[C@H]2O)[C@@H](OC(C)=O)[C@H](C)Cc1ccccc1 (stereo partly drawn) | 4.5 mg/kg | – | 0.07 | 9.2 nM |
| C=C(CCC12OC(C(=O)O)C(O)(C(=O)O)C(C(=O)O)(O1)[C@H](OC(=O)NC(C)C)[C@H]2O)[C@@H](OC(C)=O)[C@H](C)Cc1ccccc1 (stereo partly drawn) | 6 mg/kg | – | 0.05 | 8 nM |
| CC(/C=C/CCC(=O)O[C@@H]1[C@@H](O)C2(CCCCC(C)Cc3ccccc3)OC(C(=O)O)C(O)(C(=O)O)C1(C(=O)O)O2)CCCc1ccccc1 (stereo partly drawn) | – | 8% | 1 | 0.14 nM |
| C=C(CCC12OC(C(=O)O)C(O)(C(=O)O)C(C(=O)O)(O1)[C@H](OCCC(C)C)[C@H]2O)[C@@H](OC(C)=O)[C@H](C)Cc1ccccc1 (stereo partly drawn) | 9 mg/kg | – | 0.09 | 2.3 nM |
| C=C(CCC12OC(C(=O)O)C(O)(C(=O)O)C(C(=O)O)(O1)[C@H](OC(=O)NCCCCCCCCCCCCCC)[C@H]2O)[C@@H](OC(C)=O)[C@H](C)Cc1ccccc1 (stereo partly drawn) | – | 12% | 0.5 | 0.28 nM |
| C=C(CCC12OC(C(=O)O)C(O)(C(=O)O)C(C(=O)O)(O1)[C@H](OC(=O)CCC)[C@H]2O)[C@@H](OC(=O)CC)[C@H](C)Cc1ccccc1 (stereo partly drawn) | – | 67% | 0.03 | 8.8 nM |
| C=C(CCC12OC(C(=O)O)C(O)(C(=O)O)C(C(=O)O)(O1)[C@H](OC(=O)NCC)[C@H]2O)[C@@H](OC(C)=O)[C@H](C)Cc1ccccc1 (stereo partly drawn) | 11 mg/kg | – | 0.02 | 16 nM |
| C=C(CCC12OC(C(=O)O)C(O)(C(=O)O)C(C(=O)O)(O1)[C@H](OC(C)=O)[C@H]2O)[C@@H](OC(C)=O)[C@H](C)Cc1ccccc1 (stereo partly drawn) | 18 mg/kg | – | 0.02 | 36.1 nM |
| C=C(CCC12OC(C(=O)O)C(O)(C(=O)O)C(C(=O)O)(O1)[C@H](OC(=O)OCC)[C@H]2O)[C@@H](OC(C)=O)[C@H](C)Cc1ccccc1 (stereo partly drawn) | 9 mg/kg | – | 0.02 | 9.2 nM |
| C=C(CCC12OC(C(=O)O)C(O)(C(=O)O)C(C(=O)O)(O1)[C@H](OC(=O)N(C)C)[C@H]2O)[C@@H](OC(C)=O)[C@H](C)Cc1ccccc1 (stereo partly drawn) | > 24 mg/kg | – | – | – |
| CC[C@H](C)C[C@H](C)CCC(=O)O[C@@H]1[C@@H](O)C2(CCCCCCc3ccccc3)OC(C(=O)O)C(O)(C(=O)O)C1(C(=O)O)O2 (stereo partly drawn) | – | -2% | 0.144 | 1.8 nM |
| C=C(CCC12OC(C(=O)O)C(O)(C(=O)O)C(C(=O)O)(O1)[C@H](OC(=O)NCCC[C@@H](C)C[C@@H](C)CC)[C@H]2O)[C@@H](OC(C)=O)[C@H](C)Cc1ccccc1 (stereo partly drawn) | – | -2% | 0.25 | 0.8 nM |
| CCCC(=O)O[C@@H]1[C@@H](O)C2(CCCCc3cccc4ccccc34)OC(C(=O)O)C(O)(C(=O)O)C1(C(=O)O)O2 (stereo partly drawn) | – | – | 0.00014 | 1800 nM |
| C=C(CCC12OC(C(=O)O)C(O)(C(=O)O)C(C(=O)O)(O1)[C@H](OC(=O)NC1CCC1)[C@H]2O)[C@@H](OC(C)=O)[C@H](C)Cc1ccccc1 (stereo partly drawn) | 6 mg/kg | – | 0.05 | 14 nM |
